Measurements from ChEMBL document CHEMBL5236662, “Synthesis and biological evaluation of tert-butyl ester and ethyl ester prodrugs of L-γ-methyleneglutamic acid amides for cancer” (Bioorg Med Chem, 2023).
Each block holds one compound with its values, some of them ahead of it.

Tests used:
[1] = Stability in mouse liver microsomes assessed as drug degradation; format: ADME, Microsome
[2] = Stability in mouse plasma assessed as drug degradation; format: ADME, cell-free
[3] = Volume of distribution in CD-1 mouse plasma at 2.5 mg/kg, iv measured for 24 hrs by LC-MS/MS analysis; format: ADME, organism-based; settings: in vivo
In short: (§1)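 Fasted (~4 h) male CD1 mice, n = 24 per route, received 2.5 mg/kg iv or ip in 5% DMSO/95% normal saline. Blood was drawn into K2EDTA at pre-dose, 0.083, 0.5, 1, 2, 4, 8 and 24 h, and plasma was separated. Samples were precipitated with acetonitrile, with tolbutamide as internal standard, then quantified by UPLC-MS/MS (MRM). Parameters came from noncompartmental analysis.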

BNC6 = test: Antiproliferative activity against human BNC6 cells assessed as suppression of cell growth incubated for 24 to 72 hrs by CCK-8 assay; format: functional, cell-based; settings: dose 10-300 µM, time 24-72 hrs
In short: (§2)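 Primary patient-derived glioblastoma lines were grown in RPMI 1640 with 10% FBS. Cells were seeded at 3,000 per well and dosed 24 h later at 10, 50, 100, 200 and 300 μM for 24 or 72 h, with BiCNU as control. CCK-8 was added and OD450 read after 2 h at 37 °C. Data are % cell survival, from 3 independent replicates.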

WSU-HN30 = test: Antiproliferative activity against human WSU-HN30 cells assessed as suppression of cell growth incubated for 24 to 72 hrs by CCK-8 assay; format: functional, cell-based; settings: dose 10-300 µM, time 24-72 hrs
In short: (§3)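 Radiotherapy-resistant HNSCC lines were used: HN30 from pharynx SCC and HN31 from a lymph-node metastasis of the same patient. Cells in RPMI 1640 with 10% FBS were seeded at 3,000 per well and treated 24 h later with 10–300 μM (5 levels) for 24 or 72 h, with cisplatin as control. CCK-8 was read at OD450 after 2 h. Data are % survival, n = 3 independent experiments.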

[4] = Cytotoxicity against human MCF-10A cells assessed as inhibition of cell growth incubated for 24 hrs by Hoechst 33342/propidium iodide staining based fluorescence analysis; format: toxicity; settings: human, MCF-10A cells
[5] = Cytotoxicity against human MCF-10A cells assessed as inhibition of cell growth incubated for 72 hrs by Hoechst 33342/propidium iodide staining based fluorescence analysis; format: toxicity; settings: human, MCF-10A cells
[6] = Apparent half life in CD-1 mouse plasma at 2.5 mg/kg, ip measured for 24 hrs by LC-MS/MS analysis; format: ADME, organism-based; settings: in vivo; in short: as §1
[7] = AUC (0 to infinity) in CD-1 mouse kidney at 2.5 mg/kg, ip measured for 24 hrs by LC-MS/MS analysis; format: ADME, organism-based; parameters: time 24 hrs, dose 2.5 mg/kg, route ip; settings: in vivo
In short: (§4)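 Male CD1 mice (25–30 g), fasted ~4 h, given 2.5 mg/kg ip in 5% DMSO/95% normal saline. Brain, liver and kidney were taken at pre-dose, 0.5, 2, 4 and 24 h and homogenized in 5 volumes PBS. Homogenates got tolbutamide internal standard and acetonitrile protein precipitation. UPLC-MS/MS used MRM. Parameters came from noncompartmental analysis.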

[8] = Bioavailability in CD-1 mouse plasma at 2.5 mg/kg, ip measured for 24 hrs by LC-MS/MS analysis; format: ADME, organism-based; settings: in vivo; in short: as §1
BNC3 = test: Antiproliferative activity against human BNC3 cells assessed as suppression of cell growth incubated for 24 to 72 hrs by CCK-8 assay; format: functional, cell-based; settings: dose 10-300 µM, time 24-72 hrs; in short: as §2
[9] = Antiproliferative activity against human WSU-HN31 cells assessed as inhibition of cell growth incubated for 72 hrs by CCK-8 assay; format: functional, cell-based; settings: WSU-HN31, 72 h; in short: as §3
[10] = AUC (0 to infinity) in CD-1 mouse brain at 2.5 mg/kg, ip measured for 24 hrs by LC-MS/MS analysis; format: ADME, organism-based; parameters: dose 2.5 mg/kg, time 24 hrs, route ip; settings: in vivo; in short: as §4
[11] = Cmax in CD-1 mouse plasma at 2.5 mg/kg, iv measured for 24 hrs by LC-MS/MS analysis; format: ADME, organism-based; parameters: time 24 hrs, dose 2.5 mg/kg, route iv; settings: in vivo; in short: as §1
[12] = Antiproliferative activity against human WSU-HN30 cells assessed as inhibition of cell growth incubated for 72 hrs by CCK-8 assay; format: functional, cell-based; settings: WSU-HN30, 72 h; in short: as §3
[13] = Apparent half life in CD-1 mouse liver at 2.5 mg/kg, ip measured for 24 hrs by LC-MS/MS analysis; format: ADME, organism-based; settings: in vivo; in short: as §4
[14] = Cmax in CD-1 mouse kidney at 2.5 mg/kg, ip measured for 24 hrs by LC-MS/MS analysis; format: ADME, organism-based; parameters: dose 2.5 mg/kg, time 24 hrs, route ip; settings: in vivo; in short: as §4
[15] = Tmax in CD-1 mouse plasma at 2.5 mg/kg, ip measured for 24 hrs by LC-MS/MS analysis; format: ADME, organism-based; settings: in vivo; in short: as §1
[16] = Tmax in CD-1 mouse brain at 2.5 mg/kg, ip measured for 24 hrs by LC-MS/MS analysis; format: ADME, organism-based; settings: in vivo; in short: as §4
[17] = Antiproliferative activity against human BNC3 cells assessed as inhibition of cell growth incubated for 72 hrs by CCK-8 assay; format: functional, cell-based; settings: BNC3, 72 h; in short: as §2
[18] = AUC (0 to infinity) in CD-1 mouse plasma at 2.5 mg/kg, iv measured for 24 hrs by LC-MS/MS analysis; format: ADME, organism-based; parameters: dose 2.5 mg/kg, time 24 hrs, route iv; in short: as §1
[19] = Terminal half life in CD-1 mouse plasma at 2.5 mg/kg, iv measured for 24 hrs by LC-MS/MS analysis; format: ADME, organism-based; settings: in vivo; in short: as §1
[20] = Cmax in CD-1 mouse plasma at 2.5 mg/kg, ip measured for 24 hrs by LC-MS/MS analysis; format: ADME, organism-based; parameters: dose 2.5 mg/kg, time 24 hrs, route ip; settings: in vivo; in short: as §1
[21] = Tmax in CD-1 mouse liver at 2.5 mg/kg, ip measured for 24 hrs by LC-MS/MS analysis; format: ADME, organism-based; settings: in vivo; in short: as §4
[22] = Antiproliferative activity against human BNC6 cells assessed as inhibition of cell growth incubated for 72 hrs by CCK-8 assay; format: functional, cell-based; settings: BNC6, 72 h; in short: as §2
[23] = AUC (0 to infinity) in CD-1 mouse liver at 2.5 mg/kg, ip measured for 24 hrs by LC-MS/MS analysis; format: ADME, organism-based; parameters: time 24 hrs, dose 2.5 mg/kg, route ip; settings: in vivo; in short: as §4
WSU-HN31 = test: Antiproliferative activity against human WSU-HN31 cells assessed as suppression of cell growth incubated for 24 to 72 hrs by CCK-8 assay; format: functional, cell-based; settings: dose 10-300 µM, time 24-72 hrs; in short: as §3
[24] = AUC (0 to infinity) in CD-1 mouse plasma at 2.5 mg/kg, ip measured for 24 hrs by LC-MS/MS analysis; format: ADME, organism-based; parameters: dose 2.5 mg/kg, time 24 hrs, route ip; in short: as §1
[25] = Cmax in CD-1 mouse liver at 2.5 mg/kg, ip measured for 24 hrs by LC-MS/MS analysis; format: ADME, organism-based; parameters: time 24 hrs, dose 2.5 mg/kg, route ip; settings: in vivo; in short: as §4
[26] = Clearance in CD-1 mouse plasma at 2.5 mg/kg, iv measured for 24 hrs by LC-MS/MS analysis relative to hepatic blood flow; format: ADME, organism-based; settings: in vivo; in short: as §1
[27] = Apparent half life in CD-1 mouse kidney at 2.5 mg/kg, ip measured for 24 hrs by LC-MS/MS analysis; format: ADME, organism-based; settings: in vivo; in short: as §4
[28] = Tmax in CD-1 mouse plasma at 2.5 mg/kg, iv measured for 24 hrs by LC-MS/MS analysis; format: ADME, organism-based; settings: in vivo; in short: as §1
[29] = Tmax in CD-1 mouse kidney at 2.5 mg/kg, ip measured for 24 hrs by LC-MS/MS analysis; format: ADME, organism-based; settings: in vivo; in short: as §4

Stability [1]: Unstable
Stability [2]: Unstable
Structure (SMILES): NCc1ccc(F)cc1

Vd [3]: 4.6 L/kg
t1/2(app) [6]: 25.8 min
AUC [7]: 21944 ng·h/g
F [8]: 66%
AUC [10]: 44 ng·h/g
Cmax [11]: 3016 ng/mL
t1/2(app) [13]: 25.8 min
Cmax [14]: 17681 ng/g
Tmax [15]: 13.2 min
Tmax [16]: 30 min
AUC(0-inf) [18]: 1460 ng·h/mL
beta t1/2 [19]: 48 min
Cmax [20]: 1543 ng/mL
Tmax [21]: 60 min
AUC [23]: 10596 ng·h/g
AUC(0-inf) [24]: 967 ng·h/mL
Cmax [25]: 7291 ng/g
CL [26]: 31%
t1/2(app) [27]: 27.6 min
Tmax [28]: 7.2 min
Tmax [29]: 30 min
Structure (SMILES): C=C(C[C@H](N)C(=O)O)C(=O)NCc1ccc(F)cc1
Activity (BNC6): Dose-Dependent Effect
Activity (WSU-HN30): Dose-Dependent Effect
IC50 at 24 h [4]: > 1000 µM
IC50 at 72 h [5]: > 1000 µM
Activity (BNC3): Dose-Dependent Effect
IC50 [9]: 196 µM
IC50 [12]: 102 µM
IC50 [17]: 169 µM
IC50 [22]: 189 µM
Activity (WSU-HN31): Dose-Dependent Effect
